Test results reported in publication PMC4186687 (Molecular Pharmaceutics, 2014).

What was measured:
[1] = tested on: SK-OV-3 cells; experiment: Flow cytometry uptake with endocytic inhibitors; format: cell-based, human; settings: F′-PEpYLGLD:[W5R4C]–SeNPs 1:10, SK-OV-3, 2 h, 37 °C, n = 3
[2] = tested on: SK-OV-3 cells; experiment: Confocal microscopy on live cells; format: cell-based, human; settings: F′-PEpYLGLD 5 μM with or without [W5R4C]–SeNPs 50 μM, SK-OV-3, 2 h, 37 °C
Method in brief: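 SK-OV-3 cells, maintained in EMEM with 10% FBS and 1% penicillin–streptomycin at 37 °C under 5% CO2, were grown overnight on coverslips (1 × 10^5 cells per well). Fluorescein-labelled peptide (5 μM), alone or with peptide-capped selenium nanoparticles (50 μM), was added in opti-MEM for 2 h at 37 °C. Slides were washed and nuclei were DAPI-stained. Fluorescence intensity was compared with probe alone, in triplicate.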

Row | Compound | effect on uptake of F′-PEpYLGLD loaded [W5R4C]–SeNPs (in words) [1] | also measured
1 | [N-]=[N+]=[N-].[Na+] [sodium azide] | did not alter | 
2 | CCN(CC)CCCC(C)Nc1ccnc2cc(Cl)ccc12 (stereo not shown) [chloroquine] | did not significantly decrease | 
3 | F′-PEpYLGLD |  | intracellular fluorescence of F′-PEpYLGLD (confocal microscopy) [2]: No green fluorescence
4 | CN(C)CCCN1c2ccccc2Sc2ccc(Cl)cc21 [chlorpromazine] | did not significantly decrease | 
5 | CCN(c1nc(N)c(C(=O)N=C(N)N)nc1Cl)C(C)C [EIA, 5-(N-ethyl-N-isopropyl)-amiloride] |  | inhibition of uptake of F′-PEpYLGLD loaded [W5R4C]–SeNPs [1]: 40%
6 | C[C@@H]1[C@H](O)[C@@H](C)/C=C/C=C/CC/C=C/C=C/C=C/C=C/C(O[C@H]2O[C@H](C)[C@@H](O)[C@H](N)[C@@H]2O)CC2O[C@](O)(CC(O)C(O)CCC(O)CC(O)CC(O)CC(=O)O[C@H]1C)CC(O)C2C(=O)O (stereo partly shown) [nystatin] |  | inhibition of uptake of F′-PEpYLGLD loaded [W5R4C]–SeNPs [1]: 52%
7 | methyl-β-cyclodextrin | did not significantly decrease | 
